Measurements: ChEMBL document CHEMBL3124940, “Design, synthesis and biological evaluation of D-ring opened galantamine analogs as multifunctional anti-Alzheimer agents” (Eur J Med Chem, 2014)

Legend:
[1] = system: Rattus norvegicus; assay: Toxicity in Wistar rat assessed as lipidperoxidation product level in kidney at 6 umol/100 g body weight, ip by fluorometric analysis relative to control; type: organism-based; conditions: in vivo
Procedure, shortened: (§1)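 Rats dosed i.p.; tissues taken after 24 h. For GSH/GSSG, tissue homogenized in 11 volumes of 0.2 M sodium phosphate (5 mM EDTA, pH 8.0) plus 4 volumes of 25% metaphosphoric acid and centrifuged 12 000 × g, 4 °C, 30 min; supernatant read photometrically (GSH) or fluorometrically (GSSG). Lipid peroxidation products measured as TBARS in 19-volume ice-cold saline homogenates, fluorometrically.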

[2] = system: Rattus norvegicus; assay: Toxicity in Wistar rat assessed as lipidperoxidation product level in kidney at 1 umol/100 g body weight, ip by fluorometric analysis relative to control; type: organism-based; conditions: in vivo; procedure, shortened: as §1
[3] = system: Rattus norvegicus; assay: Toxicity in Wistar rat assessed as total glutathione level in kidney at 6 umol/100 g body weight, ip by fluorometric analysis relative to control; type: organism-based; conditions: in vivo; procedure, shortened: as §1
[4] = system: Rattus norvegicus; assay: Toxicity in Wistar rat assessed as total glutathione level in kidney at 1 umol/100 g body weight, ip by fluorometric analysis relative to control; type: organism-based; conditions: in vivo; procedure, shortened: as §1
[5] = system: Rattus norvegicus; assay: Toxicity in Wistar rat assessed as GSSG level in kidney at 6 umol/100 g body weight, ip by fluorometric analysis relative to control; type: organism-based; conditions: in vivo; procedure, shortened: as §1
[6] = system: Rattus norvegicus; assay: Toxicity in Wistar rat assessed as GSSG level in kidney at 1 umol/100 g body weight, ip by fluorometric analysis relative to control; type: organism-based; conditions: in vivo; procedure, shortened: as §1
[7] = system: Rattus norvegicus; assay: Toxicity in Wistar rat assessed as GSH level in kidney at 6 umol/100 g body weight, ip by fluorometric analysis relative to control; type: organism-based; conditions: in vivo
[8] = system: Rattus norvegicus; assay: Toxicity in Wistar rat assessed as GSH level in kidney at 1 umol/100 g body weight, ip by fluorometric analysis relative to control; type: organism-based; conditions: in vivo
[9] = system: Rattus norvegicus; assay: Toxicity in Wistar rat assessed as kidney weight at 6 umol/100 g body weight, ip relative to control; type: organism-based; conditions: in vivo
[10] = system: Rattus norvegicus; assay: Toxicity in Wistar rat assessed as kidney weight at 1 umol/100 g body weight, ip relative to control; type: organism-based; conditions: in vivo
[11] = system: Rattus norvegicus; assay: Toxicity in Wistar rat assessed as lipidperoxidation product level in brain at 6 umol/100 g body weight, ip by fluorometric analysis relative to control; type: organism-based; conditions: in vivo; procedure, shortened: as §1
[12] = system: Rattus norvegicus; assay: Toxicity in Wistar rat assessed as lipidperoxidation product level in brain at 1 umol/100 g body weight, ip by fluorometric analysis relative to control; type: organism-based; conditions: in vivo; procedure, shortened: as §1
[13] = system: Rattus norvegicus; assay: Toxicity in Wistar rat assessed as total glutathione level in brain at 6 umol/100 g body weight, ip by fluorometric analysis relative to control; type: organism-based; conditions: in vivo; procedure, shortened: as §1
[14] = system: Rattus norvegicus; assay: Toxicity in Wistar rat assessed as total glutathione level in brain at 1 umol/100 g body weight, ip by fluorometric analysis relative to control; type: organism-based; conditions: in vivo; procedure, shortened: as §1
[15] = system: Rattus norvegicus; assay: Toxicity in Wistar rat assessed as GSSG level in brain at 6 umol/100 g body weight, ip by fluorometric analysis relative to control; type: organism-based; conditions: in vivo; procedure, shortened: as §1
[16] = system: Rattus norvegicus; assay: Toxicity in Wistar rat assessed as GSSG level in brain at 1 umol/100 g body weight, ip by fluorometric analysis relative to control; type: organism-based; conditions: in vivo; procedure, shortened: as §1
[17] = system: Rattus norvegicus; assay: Toxicity in Wistar rat assessed as GSH level in brain at 6 umol/100 g body weight, ip by fluorometric analysis relative to control; type: organism-based; conditions: in vivo
[18] = system: Rattus norvegicus; assay: Toxicity in Wistar rat assessed as GSH level in brain at 1 umol/100 g body weight, ip by fluorometric analysis relative to control; type: organism-based; conditions: in vivo
[19] = system: Rattus norvegicus; assay: Toxicity in Wistar rat assessed as brain weight at 6 umol/100 g body weight, ip relative to control; type: organism-based; conditions: in vivo
[20] = system: Rattus norvegicus; assay: Toxicity in Wistar rat assessed as brain weight at 1 umol/100 g body weight, ip relative to control; type: organism-based; conditions: in vivo
[21] = system: Rattus norvegicus; assay: Toxicity in Wistar rat assessed as ethoxyresorufin-O-deethylation activity in liver measured as resorufin level at 6 umol/100 g body weight, ip by fluorometric analysis relative to control; type: organism-based; conditions: in vivo
Procedure, shortened: (§2)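 Rats dosed i.p.; after 24 h, liver homogenized 1:3 w/v in 0.1 M sodium phosphate pH 7.4 and centrifuged at 9000 × g, 4 °C, 20 min. Supernatant protein determined by the Biuret method. Ethoxyresorufin-O-deethylation measured fluorometrically as resorufin formed.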

[22] = system: Rattus norvegicus; assay: Toxicity in Wistar rat assessed as ethoxyresorufin-O-deethylation activity in liver measured as resorufin level at 1 umol/100 g body weight, ip by fluorometric analysis relative to control; type: organism-based; conditions: in vivo; procedure, shortened: as §2
[23] = system: Rattus norvegicus; assay: Toxicity in Wistar rat assessed as ethoxycoumarin-O-deethylation activity in liver measured as 7-hydroxycoumarin level at 6 umol/100 g body weight, ip by fluorometric analysis relative to control; type: organism-based; conditions: in vivo
[24] = system: Rattus norvegicus; assay: Toxicity in Wistar rat assessed as ethoxycoumarin-O-deethylation activity in liver measured as 7-hydroxycoumarin level at 1 umol/100 g body weight, ip by fluorometric analysis relative to control; type: organism-based; conditions: in vivo
[25] = system: Rattus norvegicus; assay: Toxicity in Wistar rat assessed as ethylmorphine-N-demethylation activity in liver measured as formaldehyde level at 6 umol/100 g body weight, ip by photometric analysis relative to control; type: organism-based; conditions: in vivo
[26] = system: Rattus norvegicus; assay: Toxicity in Wistar rat assessed as ethylmorphine-N-demethylation activity in liver measured as formaldehyde level at 1 umol/100 g body weight, ip by photometric analysis relative to control; type: organism-based; conditions: in vivo
[27] = system: Rattus norvegicus; assay: Toxicity in Wistar rat assessed as protein content in liver at 6 umol/100 g body weight, ip by Biuret method relative to control; type: organism-based; conditions: in vivo; procedure, shortened: as §2
[28] = system: Rattus norvegicus; assay: Toxicity in Wistar rat assessed as protein content in liver at 1 umol/100 g body weight, ip by Biuret method relative to control; type: organism-based; conditions: in vivo; procedure, shortened: as §2
[29] = system: Rattus norvegicus; assay: Toxicity in Wistar rat assessed as lipidperoxidation product level in liver at 6 umol/100 g body weight, ip relative to control; type: organism-based; conditions: in vivo
[30] = system: Rattus norvegicus; assay: Toxicity in Wistar rat assessed as lipidperoxidation product level in liver at 1 umol/100 g body weight, ip relative to control; type: organism-based; conditions: in vivo
[31] = system: Rattus norvegicus; assay: Toxicity in Wistar rat assessed as total glutathione level in liver at 6 umol/100 g body weight, ip by fluorometric analysis relative to control; type: organism-based; conditions: in vivo
Procedure, shortened: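 Rats were dosed, killed 24 h later, and liver and other tissues were taken. Samples were homogenized in 11 vol 0.2 M sodium phosphate (5 mM EDTA, pH 8.0) plus 4 vol 25% metaphosphoric acid, then spun at 12 000 × g, 4 °C, 30 min. GSH was read photometrically and GSSG fluorometrically in the supernatant, alongside total glutathione.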

[32] = system: Rattus norvegicus; assay: Toxicity in Wistar rat assessed as total glutathione level in liver at 1 umol/100 g body weight, ip by fluorometric analysis relative to control; type: organism-based; conditions: in vivo; procedure, shortened: as §1
[33] = system: Rattus norvegicus; assay: Toxicity in Wistar rat assessed as GSSG level in liver at 6 umol/100 g body weight, ip by fluorometric analysis relative to control; type: organism-based; conditions: in vivo; procedure, shortened: as §1
[34] = system: Rattus norvegicus; assay: Toxicity in Wistar rat assessed as GSSG level in liver at 1 umol/100 g body weight, ip by fluorometric analysis relative to control; type: organism-based; conditions: in vivo; procedure, shortened: as §1
[35] = system: Rattus norvegicus; assay: Toxicity in Wistar rat assessed as GSH level in liver at 6 umol/100 g body weight, ip by fluorometric analysis relative to control; type: organism-based; conditions: in vivo
[36] = system: Rattus norvegicus; assay: Toxicity in Wistar rat assessed as GSH level in liver at 1 umol/100 g body weight, ip by fluorometric analysis relative to control; type: organism-based; conditions: in vivo
[37] = system: Rattus norvegicus; assay: Toxicity in Wistar rat assessed as liver weight at 6 umol/100 g body weight, ip relative to control; type: organism-based; conditions: in vivo
[38] = system: Rattus norvegicus; assay: Toxicity in Wistar rat assessed as liver weight at 1 umol/100 g body weight, ip relative to control; type: organism-based; conditions: in vivo
[39] = system: Rattus norvegicus; assay: Toxicity in Wistar rat assessed as body weight at 6 umol/100 g body weight, ip relative to control; type: organism-based; conditions: in vivo
[40] = system: Rattus norvegicus; assay: Toxicity in Wistar rat assessed as body weight at 1 umol/100 g body weight, ip relative to control; type: organism-based; conditions: in vivo
[41] = system: Rattus norvegicus; assay: Toxicity in Wistar rat assessed as change in movement at 1 umol/100 g body weight, ip; type: organism-based; conditions: in vivo
[42] = system: Rattus norvegicus; assay: Antialzheimer activity in Wistar rat scopolamine-induced cognition impairment model assessed as total exploration time at 1 umol/100 g body weight, ip treated for 5 mins prior to scopolamine-challenge by eight-arm radial maze test relative to control; type: functional
Procedure, shortened: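 Female 60-day-old Wistar rats (Han:Wist) trained in an eight-arm radial maze to error-free trials under 60 s on three consecutive days; each animal served as its own control. Test agent given i.p. in saline 5 min before scopolamine (0.05 mg/100 g b. wt., i.p. in saline). Errors plus baits not found after 10 min, and total searching time, recorded before and 20, 60, 120 min after scopolamine; n = 14, mean ± SEM.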

[43] = system: Rattus norvegicus; assay: Toxicity in Wistar rat scopolamine-induced cognition impairment model assessed as change in movement at 1 umol/100 g body weight, ip; type: organism-based; conditions: in vivo
Procedure, shortened: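 60-day-old female Wistar rats were trained in an eight-arm radial maze to no errors in under 60 s on 3 consecutive days; each rat served as its own control. Compound in saline was given i.p., then scopolamine (0.05 mg/100 g, saline, i.p.) 5 min later. Errors plus baits not found after 10 min and total searching time were recorded before and 20, 60 and 120 min after scopolamine; n = 14, mean ± SEM.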

[44] = biological target: Acetylcholinesterase (Electrophorus electricus, UniProt O42275); assay: Inhibition of electric eel AChE using acetylthiocholine iodide as substrate preincubated for 5 mins followed by substrate addition measured after 5 mins by Ellman's method
Chain of Acetylcholinesterase (O42275 whole entry): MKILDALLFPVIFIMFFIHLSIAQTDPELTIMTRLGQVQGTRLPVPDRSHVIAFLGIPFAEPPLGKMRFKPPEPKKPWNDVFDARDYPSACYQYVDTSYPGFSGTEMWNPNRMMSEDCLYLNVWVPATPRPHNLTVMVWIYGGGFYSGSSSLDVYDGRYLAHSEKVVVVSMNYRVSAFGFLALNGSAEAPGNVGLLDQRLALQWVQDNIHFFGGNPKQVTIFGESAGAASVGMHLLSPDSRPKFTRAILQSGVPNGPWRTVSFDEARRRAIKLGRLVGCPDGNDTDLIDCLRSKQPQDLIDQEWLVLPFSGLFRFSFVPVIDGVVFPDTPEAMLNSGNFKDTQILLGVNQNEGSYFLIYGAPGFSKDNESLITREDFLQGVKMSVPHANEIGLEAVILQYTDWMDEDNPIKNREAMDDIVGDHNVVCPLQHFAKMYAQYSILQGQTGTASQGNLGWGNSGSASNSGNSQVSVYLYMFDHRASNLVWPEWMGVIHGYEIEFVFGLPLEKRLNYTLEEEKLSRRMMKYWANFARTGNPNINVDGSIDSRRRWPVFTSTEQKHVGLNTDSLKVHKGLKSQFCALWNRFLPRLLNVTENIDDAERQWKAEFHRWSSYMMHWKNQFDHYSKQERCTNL

[45] = biological target: Cholinesterase (Equus caballus, UniProt P81908); assay: Inhibition of equine serum BChE using butyrylthiocholine iodide as substrate preincubated for 5 mins followed by substrate addition measured after 5 mins by Ellman's method
Chain of Cholinesterase (P81908 whole entry): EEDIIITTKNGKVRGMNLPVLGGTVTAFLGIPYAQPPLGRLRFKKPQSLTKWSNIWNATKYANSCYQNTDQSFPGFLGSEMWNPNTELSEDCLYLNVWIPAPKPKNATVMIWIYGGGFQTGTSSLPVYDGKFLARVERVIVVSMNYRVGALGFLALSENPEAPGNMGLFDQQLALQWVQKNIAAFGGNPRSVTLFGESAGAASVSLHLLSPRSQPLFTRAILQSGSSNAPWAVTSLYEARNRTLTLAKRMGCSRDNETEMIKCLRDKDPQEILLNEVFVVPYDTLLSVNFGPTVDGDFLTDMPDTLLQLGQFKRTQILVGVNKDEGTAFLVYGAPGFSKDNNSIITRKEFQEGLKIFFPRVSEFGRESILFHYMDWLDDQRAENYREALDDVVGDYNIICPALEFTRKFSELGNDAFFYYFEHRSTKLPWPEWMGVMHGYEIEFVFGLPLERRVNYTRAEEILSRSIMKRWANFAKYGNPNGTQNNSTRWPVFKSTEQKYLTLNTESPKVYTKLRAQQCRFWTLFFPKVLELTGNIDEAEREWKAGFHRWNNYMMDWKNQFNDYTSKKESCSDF
Procedure, shortened: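 Ellman's method with equine serum BChE and butyrylthiocholine iodide; DTNB read-out at 412 nm, 25 °C. Phosphate buffer pH 8.0. At least five concentrations (normally 10^-4 to 10^-9 M), each in triplicate, to build the inhibition curve. Data are means of at least three determinations.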

[46] = Selectivity ratio of IC50 for electric eel AChE to IC50 for equine serum BChE
Procedure, shortened: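 AChE is electric eel Type VI-S with acetylthiocholine; BChE is equine serum with butyrylthiocholine. At least five concentrations, each in triplicate. Ratio = IC50(AChE)/IC50(BChE).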

`Nc1c2c(nc3ccccc13)CCCC2` [TACRINE] showed an Activity [1] of 89.2 nmol/g, an Activity [2] of 87.4 nmol/g and an Activity [3] of 1800 µg/g. For the same molecule, the Activity [4] was 1821 µg/g, the Activity [5] was 171 µg/g and the Activity [6] was 170 µg/g. It also gave an Activity [7] of 1457 µg/g, an Activity [8] of 1480 µg/g and an Activity [9] of 0.61 g. It also gave an Activity [10] of 0.65 g, an Activity [11] of 154 nmol/g and an Activity [12] of 123 nmol/g. It also gave an Activity [13] of 822 µg/g, an Activity [14] of 824 µg/g and an Activity [15] of 75.6 µg/g. The Activity [16] was 79.9 µg/g, the Activity [17] was 671 µg/g and the Activity [18] was 665 µg/g. For the same molecule, the Activity [19] was 1.82 g, the Activity [20] was 1.77 g and the Activity [21] was 100 pmol/mg/min. For the same molecule, the Activity [22] was 134 pmol/mg/min, the Activity [23] was 197 pmol/mg/min and the Activity [24] was 207 pmol/mg/min. The Activity [25] was 0.44 nmol/mg/min, the Activity [26] was 0.6 nmol/mg/min and the Activity [27] was 65.5 mg/mL. It also gave an Activity [28] of 61.8 mg/mL, an Activity [29] of 62 nmol/g and an Activity [30] of 63.8 nmol/g. For the same molecule, the Activity [31] was 3173 µg/g, the Activity [32] was 3378 µg/g and the Activity [33] was 431 µg/g. The Activity [34] was 418 µg/g, the Activity [35] was 2310 µg/g and the Activity [36] was 2542 µg/g. It also gave an Activity [37] of 6.2 g, an Activity [38] of 6.8 g and an Activity [39] of 219 g. For the same molecule, the Activity [40] was 228 g, the Activity [41] was “Toxic” and the Time [42] was 237 s. For the same molecule, the Activity [43] was “Toxic”.

Work on `CCNCc1cccc2oc3cc(OC)ccc3c12` yielded an IC50 [44] of 18.9 µM, an IC50 [45] of 22.2 µM and a Ratio IC50 [46] of 0.85.

Molecule `CCN(CC)Cc1cccc2[nH]c3cc(OC)ccc3c12` has an IC50 [44] of 37.9 µM, an IC50 [45] of 14.9 µM and a Ratio IC50 [46] of 2.54.
